High-throughput results (PubChem)
Only a selection was taken, and hits are over-represented in it overall.
T cruzi inh = T. cruzi replication inhibition | T. cruzi beta-gal in NIH3T3, luminescence, 90 h | inhibition, % (concentration not given with the values) | actives 1.4% (n = 300,000) | AID 1885;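 active = mean inhibition across valid replicates above about 55%, limit read from the data; inconclusive = mean below that limit but half or more replicates reach it; inactive = mean below it, under half of replicates reach it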;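 also: signal also drops with host cell toxicity which is not excluded here; 0% = plate median of DMSO wells and 100% = zero luminescence signal; higher percent means less beta-gal luminescence so fewer parasites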
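Test system: β-gal T. cruzi (Tulahuen C4) inside NIH/3T3 cells / Quantity: 5,000 cells/well / Measured by: luminescence from GalScreen with 0.05% NP40, read after 60 min / Medium: DMEM plus 2% FBS / Measure: parasite load inhibition, % / Reagent: Tulahuen C4 trypomastigotes, 5000/well / Schedule: co-culture of at least 90 h after 3 h attachment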
L major viab = Leishmania major promastigote growth inhibition. inhibition, % at 10 µM. AID 1063. actives 9% (n = 200,000). Leishmania major promastigotes, resazurin fluorescence viability; in the data active = inhibition above about 50%;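 also: promastigotes grown with compound for 44 hours at 28 °C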
PolyA inhibitor = yeast polyadenylation inhibition; S. cerevisiae SKY197-pL101 polyadenylation reporter, beta-gal luminescence; efflux-impaired pdr1/pdr3 knockout yeast; score 100 = 6 SD above DMSO; activity score, % at 12 µM; actives 0.02% (n = 300,000); AID 1875;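 active = lowest replicate activity score at least 50, where 100 means six control SD above control mean; inconclusive = lowest score under 50 but half or more replicates reach 50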;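 also: yeast exposed to compound for 9 h at 30 °C; higher score means more reporter readthrough which indicates perturbed polyadenylation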
Calb FLC = affects C. albicans growth with fluconazole; actives 0.57% (n = 300,000); AID 1979; growth inhibition, % (no concentration beside the values); C. albicans CaCi-2 + fluconazole, Alamar Blue growth, 48 h;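 active = growth inhibition above about 58% in most replicates, limit read from the data, passing the limit was not always enough; inconclusive = exactly half the replicates above a set limit; inactive = most replicates below a set limit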;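 also: all wells also contain fluconazole at 8 µg/ml as a sub-toxic cotreatment; 0% = median of DMSO wells and 100% = median of geldanamycin control wells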
NALP1 yeast inh = blocks the NALP1 inflammasome reconstituted in yeast | S. cerevisiae NALP1/ASC/caspase-1 growth, X-gal OD620, 72 h | actives 0.61% (n = 280,000) | inhibition, % at 10 µM; in the data active = inhibition mostly above about 24%, no sharp cut-off; inactive = mostly below about 32%
NALP3 yeast inh = inhibitors of NALP3 inflammasome in yeast; Yeast reconstituted NLRP3/ASC/caspase-1, beta-gal luminescence, 24 h; inhibition, % at 10 µM; actives 0.39% (n = 330,000);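 active = inhibition of 50% or more; inactive = inhibition below 50%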;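 also: plate controls were induced DMSO wells for no effect and uninduced yeast grown without galactose for full effect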
An asterisk follows results filed as active.

How did Cc1cc(C)nc(/N=C(\N)Nc2ccc(CC(=O)OC(C)C)cc2)n1 do in these assays?
T cruzi inh: 10; PolyA inhibitor: -15; Calb FLC: -10; NALP1 yeast inh: 16; NALP3 yeast inh: 0

Results for Nc1ccc(Cc2ccc(N)c(O)c2)cc1O ?
L major viab: 99*; NALP1 yeast inh: -5

How did COc1ccc(-c2c(C(C)=O)c(C)nc3sc4c(=O)[nH]nnc4c23)cc1 do in these assays?
T cruzi inh: 13; L major viab: 59*; PolyA inhibitor: -10; Calb FLC: 0; NALP1 yeast inh: 34; NALP3 yeast inh: 5

How did O=C(Cc1ccccc1)Nc1ccc(S(=O)(=O)N2CCCC2)cc1 do in these assays?
T cruzi inh: -12; PolyA inhibitor: 18; Calb FLC: -8; NALP1 yeast inh: 5; NALP3 yeast inh: 8

Results for CC(CC(=O)N1CCN(c2cccc(Cl)c2)CC1)S(=O)(=O)c1ccc2c(c1)NC(=O)CO2 (stereo not given) ?
T cruzi inh: 13; PolyA inhibitor: 7; Calb FLC: -8; NALP1 yeast inh: 13; NALP3 yeast inh: -2

How did COc1ccc(CS(=O)c2nc(C)cc(C)c2S(C)(=O)=O)cc1 (stereo not given) do in these assays?
T cruzi inh: -11; L major viab: 0; PolyA inhibitor: 1; Calb FLC: -3; NALP1 yeast inh: -41; NALP3 yeast inh: 7

Results for CN(C)c1cc[n+](CC(=O)c2ccc(-c3ccccc3)cc2)cc1 ?
T cruzi inh: 56*; L major viab: 100*; PolyA inhibitor: -48; Calb FLC: 112*; NALP1 yeast inh: 24; NALP3 yeast inh: 1

Results for COc1ccc(C(=O)CSc2nnc(CN3CCCC3)n2-c2ccc(F)cc2)c(OC)c1 ?
T cruzi inh: 9; L major viab: 80*; PolyA inhibitor: -15; Calb FLC: -15; NALP3 yeast inh: 17

What do the screens show for `O=C(Nc1ccc(F)cc1F)NC1CCCCCCC1`?
Calb FLC: -23; NALP1 yeast inh: -5; NALP3 yeast inh: 11

How did Cc1c(C#N)c(NC(=O)CCl)n(Cc2cccs2)c1C do in these assays?
T cruzi inh: 61*; L major viab: 80*; PolyA inhibitor: -13; Calb FLC: -6; NALP1 yeast inh: -26; NALP3 yeast inh: 6

What do the screens show for `Cc1cnc(C(=O)OCC(=O)N(Cc2ccccc2)C(C)(C)C)cn1`?
NALP3 yeast inh: 12

What do the screens show for `C[C@@H](CN=[N+]=[N-])CN1CC[C@H](C(C)(C)C)CCC1=O`?
T cruzi inh: -6; PolyA inhibitor: -20; Calb FLC: -10; NALP1 yeast inh: 12; NALP3 yeast inh: -22

Results for COc1ccc(NC(=S)NCCc2c[nH]c3ccc(OC)cc23)c(OC)c1 ?
T cruzi inh: -11; L major viab: 24; PolyA inhibitor: -1; Calb FLC: -14; NALP1 yeast inh: 29*; NALP3 yeast inh: 11

Results for O=C(Oc1cc(-c2ccccc2)no1)c1ccc(F)cc1 ?
T cruzi inh: -10; L major viab: -6; PolyA inhibitor: -2; Calb FLC: -3; NALP1 yeast inh: 5; NALP3 yeast inh: 2

How did COc1ccc(C=O)cc1COc1c(F)c(F)cc(F)c1F do in these assays?
T cruzi inh: 2; L major viab: 99*; PolyA inhibitor: 4; Calb FLC: -7; NALP3 yeast inh: 9

What do the screens show for `COCCN(C(=S)Nc1cccc(C)c1)C(C)c1cccnc1` (stereo not given)?
T cruzi inh: 1; L major viab: 64*; PolyA inhibitor: 8; Calb FLC: -5; NALP1 yeast inh: -4; NALP3 yeast inh: 3

How did Cc1ccc(NC(=O)CCC(=O)NNC(=O)NC2CCCCC2)c(C)c1 do in these assays?
T cruzi inh: 2; L major viab: -9; PolyA inhibitor: 6; Calb FLC: -8; NALP1 yeast inh: 12; NALP3 yeast inh: 20

How did CCN(c1ccccc1)S(=O)(=O)c1ccc(OC)c(NC(=O)CN2C(=O)NC(C)(C)C2=O)c1 do in these assays?
NALP3 yeast inh: 20

How did NCCCCCc1nnc(SCC(N)=O)o1 do in these assays?
T cruzi inh: -17; L major viab: -3; PolyA inhibitor: -3; Calb FLC: -21; NALP1 yeast inh: -1; NALP3 yeast inh: 8

Results for COCCN1CCN(c2c(C)c(C)nc3cc(-c4cccc(OC)c4)nn23)CC1 ?
T cruzi inh: 3; PolyA inhibitor: -6; Calb FLC: 14; NALP3 yeast inh: 15

What do the screens show for `CCCCNC(=O)/C(=C\c1ccc([N+](=O)[O-])o1)NC(=O)c1ccccc1`?
T cruzi inh: 63*; L major viab: 67*; PolyA inhibitor: -16; Calb FLC: 100*; NALP1 yeast inh: -28; NALP3 yeast inh: 18

How did Cc1ccccc1Nc1nc(N)nc(-c2oc3ccccc3c2C)n1 do in these assays?
T cruzi inh: 56*; PolyA inhibitor: -36; Calb FLC: 9; NALP1 yeast inh: 15; NALP3 yeast inh: 20

What do the screens show for `CC(C)(C)n1nnnc1C(c1cccnc1)N(Cc1ccccc1)Cc1cccs1` (stereo not given)?
T cruzi inh: 20; L major viab: 96*; PolyA inhibitor: -14; Calb FLC: 5; NALP1 yeast inh: -6; NALP3 yeast inh: 5

How did CSc1ccccc1NC(=O)CN(C)C(=O)c1ccc(-n2cccn2)cc1 do in these assays?
NALP3 yeast inh: 14

What do the screens show for `COc1ccc(N(C(=O)/C=C/C(=O)Nc2cc(C)on2)C(C(=O)NC2CCCC2)c2ccccc2C)cc1` (stereo not given)?
T cruzi inh: -16; L major viab: 97*; PolyA inhibitor: 16; Calb FLC: 19; NALP1 yeast inh: -46

Results for COc1cc(NS(=O)(=O)c2ccc(Br)cc2)c(OC)cc1NC(=O)c1ccco1 ?
T cruzi inh: 12; L major viab: 91*; PolyA inhibitor: 20; Calb FLC: 13; NALP1 yeast inh: 0; NALP3 yeast inh: 7

What do the screens show for `O=C(NN=C(Cc1ccccc1)Cc1ccccc1)c1ccccc1O`?
T cruzi inh: 0; L major viab: 61*; PolyA inhibitor: -7; Calb FLC: -42; NALP1 yeast inh: -8; NALP3 yeast inh: -5

What do the screens show for `O=C1CN(C(=O)CN2CCCC2)C(c2ccccc2)c2cc(Br)ccc2N1` (stereo not given)?
T cruzi inh: -6; L major viab: 64*; PolyA inhibitor: 13; Calb FLC: -1; NALP1 yeast inh: 2; NALP3 yeast inh: -7

What do the screens show for `CC1CCCC(NC(=S)NC(=O)c2ccco2)C1C` (stereo not given)?
NALP3 yeast inh: 29
